These results are taken from PMC9214057 (Acta Pharmaceutica Sinica. B, 2022).

Residues, ends and D or L forms follow the SMILES beside them. *: point of attachment. Cbz = O=C(OCc1ccccc1)*

One experiment concerns PD-L1. The settings on record: cited from earlier work.
For experiment [1], the system named is PD-1/NFAT reporter-Jurkat cells. Description: PD-L1 cell-based assay.
The next experiment relates to human SCC-3 tumor. To be noted: 20 mg/kg; cited from earlier work.
A further experiment relates to B16F10 tumor. To be noted: 60 mg/kg; cited from earlier work.
The subject of another experiment is hPD-L1 MC38 cells. Description: PD-L1 expression and localisation by Western blotting / immunofluorescence. It counts as cell-based, mouse. To be noted: 24 h. Summed up: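 hPD-L1 MC38 cells were exposed for 24 h. For immunofluorescence, cells on glass-bottom dishes were treated at 1 and 10 μmol/L, fixed, permeabilized, stained overnight with anti-PD-L1, then Alexa Fluor 488 secondary with DAPI, and imaged by confocal microscopy. For Western blotting, whole cells were treated at 0.1–10 μmol/L. Per lane, 60 μg protein was run on 10% SDS-PAGE and transferred to nitrocellulose. Primary antibody was 1:1000 overnight at 4 °C; β-actin or Na/K-ATPase served as loading control. Bands were quantified by densitometry.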
In general terms: In western blotting, separated proteins are transferred to a membrane and probed.

As to `C[C@@H](O)[C@H](NC(=O)N[C@@H](CC(N)=O)c1nc([C@@H](N)CO)no1)C(=O)O` [CA-170], in the experiment on PD-L1, the “direct binding to PD-L1” value is recorded as “no direct binding”. In the case of `COc1nc(OCc2cccc(-c3ccccc3)c2C)ccc1CNCCNC(C)=O` [BMS202], the “concentration required in the T cell activation assay” value in experiment [1] was “more than 10 μmol/L”. The “inhibition rate in humanized mouse-transplanted human SCC-3 tumor” value in the experiment with human SCC-3 tumor is 41%. The “inhibition rate in B16F10 tumor” value with B16F10 tumor is 50.1%. As for `CC(C)C[C@@H](C=O)NC(=O)[C@H](CC(C)C)NC(=O)[C@H](CC(C)C)NC(=O)OCc1ccccc1` [MG132] (Cbz-Leu-Leu-Leu-aldehyde), the “PD-L1 protein expression / distribution” value in the experiment with hPD-L1 MC38 cells was “increased”. Same read-out and setting: in the case of `CCN(CC)CCCC(C)Nc1ccnc2cc(Cl)ccc12` (stereo not drawn) [chloroquine] it was “increased”.
